# procasp7 counter: activates human procaspase-7, counter-screen for procaspase-3 activators. activation, % at 8.5 µM. 330,000 tested, 0.093% active. P55210. recombinant procaspase-7, Ac-DEVD-pNA absorbance 405 nm; D23A/D198A/D206A triple mutant, cannot self-cleave; scale: DMSO 0, 5 µM enzyme 100;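 active means percent activation above the screen-wide mean plus 3 SD, cut at about 25% in these data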
# Target sequence (P55210 whole entry D23A/D198A/D206A): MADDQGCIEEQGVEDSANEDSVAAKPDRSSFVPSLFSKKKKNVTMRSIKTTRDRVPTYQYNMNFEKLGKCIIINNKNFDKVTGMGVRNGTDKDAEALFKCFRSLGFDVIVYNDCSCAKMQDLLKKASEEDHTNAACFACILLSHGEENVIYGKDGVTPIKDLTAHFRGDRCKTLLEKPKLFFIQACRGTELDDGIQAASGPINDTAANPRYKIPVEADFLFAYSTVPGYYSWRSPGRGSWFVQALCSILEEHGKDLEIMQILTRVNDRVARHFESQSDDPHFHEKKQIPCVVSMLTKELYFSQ
#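 buffer or medium = Zinc-free HEPES/NaCl buffer, pH 7.4 | material = Procaspase-7 triple mutant (PC-7 D3A) | input = 2 µM procaspase-7 mutant as dispensed | signal = Epi-absorbance of released pNA at 405 nm, two timepoints | timing = 1 h preincubation, 2 h reaction | replicates = singlicate compound testing | evaluation = % activation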
# MsrA inh: bovine MsrA inhibition | inhibition, % at 15.5 µM | purified bovine MsrA, absorbance read-out | 360,000 tested, 0.75% active;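 further: 0% = vehicle wells with enzyme and 100% = reference inhibitor wells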
# proCasp3 act: activates human procaspase-3. recombinant procaspase-3 D3A, Ac-DEVD-pNA absorbance 405 nm. activation, % at 8.5 µM. AID 463141. P42574. 330,000 tested, 0.11% active;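 active means activation above the mean of all tested compounds plus 3 SD, cut at about 21% in these data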;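 further: 0% = DMSO alone and 100% = DMSO wells spiked with extra 5 µM PC-3 D3A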
# Target sequence (P42574 whole entry D9A/D28A/D175A): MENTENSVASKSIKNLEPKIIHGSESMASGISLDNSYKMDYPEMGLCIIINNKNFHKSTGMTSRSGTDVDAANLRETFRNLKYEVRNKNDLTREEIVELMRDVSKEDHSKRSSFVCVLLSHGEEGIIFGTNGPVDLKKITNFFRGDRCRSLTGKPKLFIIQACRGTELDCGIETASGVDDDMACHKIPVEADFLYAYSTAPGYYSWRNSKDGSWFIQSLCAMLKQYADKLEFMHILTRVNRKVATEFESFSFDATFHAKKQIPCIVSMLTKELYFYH
#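 Assay system – Procaspase-3 D3A mutant, all three cleavage aspartates alanine · Controls – DMSO-only low control, 5 µM PC-3 D3A high control · Schedule – 1 h compound preincubation, 2 h substrate hydrolysis at 25 °C · Signal – 405 nm absorbance of p-nitroaniline, reads at 0 and 120 min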
# MsrA act: activates bovine MsrA enzyme; purified bovine MsrA, absorbance read-out; activation, % at 10.6 µM; 360,000 tested, 0.3% active; in the data active means activation above about 7.5%;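 further: 0% = vehicle and 100% = reference activator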
# MsrA conf: confirmation of bovine MsrA inhibitors | shares compounds with MsrA inh | purified bovine MsrA, absorbance read-out | inhibition, % at 15.5 µM | 2,300 tested, 41% active;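 further: coupled to thioredoxin reductase with NADPH and selenocystamine and DMSO as substrate; 0% = vehicle only and 100% = full effect of reference inhibitor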
# Active calls of the source: *; . = no result shown. Hits are enriched below; roughly 1.2% of the tested compounds scored in any of these assays. Unless noted, no stated cut-off is given here; in the data, active means inhibition above about 4.5%; inactive means the rest.
SMILES,procasp7 counter,MsrA inh,proCasp3 act,MsrA act,MsrA conf
COC(=O)CC/C(C)=N\Nc1ccc([N+](=O)[O-])cc1[N+](=O)[O-],-7.4,6.3*,-8.4,-2.7,9.5*
CCN(Cc1ccccc1)c1ccc(/C=N/NS(=O)(=O)c2ccc(C)c([N+](=O)[O-])c2)cc1,-3.1,4.8*,-0.8,-12.9,2.2
C/C(CC(C)C)=N/Nc1ccc([N+](=O)[O-])cc1[N+](=O)[O-],-4.0,10.9*,0.6,-4.5,11.9*
CC1Cc2nc(SCC(=O)Nc3ccc4c(c3)OCCO4)n(C)c(=O)c2S1 (stereo not given),4.7,5.0*,-4.8,-4.4,0.7
O=c1cc(-c2ccccc2)nc2cc(-c3ccc(Br)cc3)[nH]n12,-4.6,0.2,-1.4,-6.3,.
Cc1ccc(C(=O)C2=C(O)C(=O)N(CCCN(C)C)C23C(=O)N(C)c2ccccc23)o1 (stereo not given),-6.9,5.6*,-6.0,-2.0,6.4*
O=C(N/N=C/C=C/c1ccc2c(c1)OCO2)C(O)c1ccccc1 (stereo not given),4.0,6.7*,2.1,-7.4,4.8*
Cc1ccccc1-c1nc(C#N)c(N2CCCCC2)o1,-0.5,8.4*,-12.6,-4.0,8.6*
C[C@H](O)[C@@H]1C(=O)N2CCc3c([nH]c4cccc(-c5ccccc5)c34)[C@@H]2C[C@@H]1N(C)C(=O)OCc1ccccc1,.,0.2,.,.,.
O=C(CCl)NCCN1C(=O)S/C(=C\c2cccnc2)C1=O,-1.3,2.9,-5.0,-8.6,.
COCc1cc(N2CCN(C(=O)OC(C)(C)C)C[C@@H]2C)ccc1N1CC[C@@H](O)C1,.,-1.5,.,.,.
CN(N=Cc1ccccc1O)C(=O)c1ccccc1N,.,1.1,.,.,.
COc1cccc(N2CCN(C(=O)c3ccc(=O)oc3)CC2C)c1 (stereo not given),-4.9,4.9*,2.5,-7.7,3.9
Cc1ccc(N/N=C(\C#N)C(=N)N2CCOCC2)cc1,-3.8,2.5,-7.4,-2.9,.
COc1ccccc1C(=O)NC(=S)Nc1ccc(NC(=O)c2ccco2)cc1,-0.5,99.0*,-3.9,-1.5,0.7
O=C(O)CC1S/C(=N/N=C/c2ccc([N+](=O)[O-])cc2)N(c2ccc(O)cc2)C1=O (stereo not given),4.4,6.8*,1.6,-4.0,3.1
CN(C)c1ccc(N(C)C)c(C(O)(c2ccccc2)c2ccccc2)c1,.,-0.3,.,.,.
NC(=O)CN1C(=O)C(O)(CC(=O)/C=C\c2ccc3c(c2)OCO3)c2ccccc21 (stereo not given),2.6,4.8*,-0.8,-4.8,4.2
CC(=O)Nc1ccc(NC(=O)c2c(C)nn(Cc3ccccc3Cl)c2C)cc1,9.9,-0.7,0.7,-12.5,.
Cc1ccc(C)n1-n1c(C)nc2scc(-c3cccs3)c2c1=O,10.1,29.1*,0.3,-1.9,25.0*
O=C(NCCN1CCCCC1)c1ccc(=O)oc1,-3.6,5.1*,2.1,-4.3,2.8
Oc1cccc(/C=N/Nc2cc(N3CCOCC3)nc(N3CCOCC3)n2)c1,-8.7,4.9*,9.7,-3.9,6.2*
COC(=O)CSc1ncnc2c1cnn2Cc1ccccc1,1.3,-0.4,-6.1,-0.6,.
CCN(CC)c1ccc(SS(=O)(=O)O)cc1,-21.3,3.2,-18.8,-1.1,.
COC(=O)C1=C(C)N(Cc2ccccc2C(F)(F)F)C(=NCc2ccccc2)NC1c1ccc(Cl)cc1 (stereo not given),.,-0.6,.,.,.
SMILES,procasp7 counter,MsrA inh,proCasp3 act,MsrA act,MsrA conf
CN(C)C(=O)COc1ccc2cc(-c3ccccc3)c(=O)oc2c1,9.0,4.7*,-8.6,-2.9,3.2
CCN=C1NC(c2ccc(C(F)(F)F)cc2)C(C(=O)OC)=C(C)N1Cc1cccc(C(F)(F)F)c1 (stereo not given),.,-1.5,.,.,.
COC(=O)[C@]12C[C@H](CC(=O)N3CCSCC3)C(=O)N(Cc3ccccc3)C1=C[C@H](C(C)C)O[C@@H]2C1CC1,.,1.1,.,.,.
COC(=O)C1=C(C)N(C)C(=NCC2CC2)NC1c1cccc(C(F)(F)F)c1 (stereo not given),.,-0.7,.,.,.
COc1cc(/C=C/C(=O)c2c(O)ccc3c(C)cc(=O)oc23)ccc1O,-2.6,6.9*,0.6,-7.8,6.1*
O=C1OC(c2ccccc2)=N/C1=C\C=C\c1ccccc1[N+](=O)[O-],-15.4,2.4,-4.0,-7.1,.
COC(=O)[C@]12C[C@H](CC(=O)N3CCSCC3)C(=O)N(Cc3ccc4c(c3)OCO4)C1=C[C@H](COCc1ccccc1)O[C@@H]2C,.,-0.6,.,.,.
C=CCCC1CN(Cc2ccc(OC)cc2)S(=O)(=O)c2c(cccc2N2CCCCC2)O1 (stereo not given),.,-0.1,.,.,.
CC(C)(C)NC(=O)C(c1cccc2ccccc12)n1c(=O)c(-c2cc3ccccc3[nH]2)nc2ccccc21 (stereo not given),.,1.9,.,.,.
COC(=O)[C@]12C[C@H](CC(=O)N3CCOCC3)C(=O)N(Cc3ccccc3)C1=C[C@H](C(C)(C)C)O[C@@H]2C,.,-0.1,.,.,.
Oc1ccc(/C=N/Nc2cc(N3CCOCC3)nc(N3CCOCC3)n2)cc1O,-0.6,4.7*,-3.9,-5.2,4.0
O=[N+]([O-])c1ccc(N=Nc2ncc[nH]2)cc1,.,1.5,.,-7.0,.
O=S(=O)(O)Sc1ccccc1,.,8.5*,.,-8.0,1.6
CC(=O)c1ccc(-n2c(C)c(C(C)=O)c3cc(O)ccc32)cc1,3.4,1.0,5.9,-3.3,.
Nc1n[nH]c(N)c1N=Nc1ccccc1,5.8,5.0*,2.3,-5.1,3.9
C=CCN=C1NC(c2ccccc2)C(C(=O)OC)=C(C)N1C (stereo not given),.,0.3,.,.,.
Cc1ccc(C(=O)N/N=C\c2ccc[nH]2)cn1,12.5,6.6*,7.0,-2.9,4.2
CC1(Cc2ccc(Cl)cc2)C(=O)Nc2ccc(S(=O)(=O)NC3CCCCC3)cc21 (stereo not given),.,0.8,.,-1.0,.
O=C(NC(=S)NNC(=O)c1cc2ccccc2cc1O)c1ccco1,-17.6,6.5*,-7.4,-7.8,4.2
COC(=O)c1cc2c(c3c4cc(F)ccc4n(S(=O)(=O)c4ccccc4)c13)C(=O)N(Cc1ccccc1)C2,.,0.2,.,.,.
Cc1cc2c(c(=O)o1)[C@@]1(C(=O)N(C)c3cccc(Br)c31)C1=C(CCCC1=O)O2,.,0.2,.,.,.
Cn1cccc1/C=N/NC(=O)c1cccnc1,7.7,3.0,0.0,-4.0,.
O=C(/C=C(\Nc1ccc(Br)c(F)c1)c1ccccc1)c1ccccc1,.,-0.9,.,.,.
O=C(NNC(=S)NC(=O)c1ccco1)c1ccc(NC(=O)c2ccccc2)cc1,-32.4,5.2*,-9.1,-0.2,2.6
Cc1nnc(SCC(=O)N/N=C/c2cc(Cl)c(O)c(Cl)c2)s1,7.9,5.1*,-13.9,-6.8,4.7*
SMILES,procasp7 counter,MsrA inh,proCasp3 act,MsrA act,MsrA conf
Cc1cc(OC(=O)c2ccccc2Cl)c([N+](=O)[O-])c(=O)[nH]1,-3.4,-0.1,-2.6,-0.9,.
COc1ccc(C(=O)/C=C/c2ccsc2)cc1CSCC(=O)O,-1.4,4.7*,-10.5,-6.0,4.0
COc1cc(/C=N/Nc2nc(=O)[nH]nc2C)ccc1O,-14.1,4.7*,-12.0,-7.8,5.4*
COC(=O)N/N=C/c1cc(N=Nc2ccccc2)ccc1O,-11.8,2.1,-10.5,-6.5,.
CN(C)/C=C1/NC(=S)NC1=O,-19.7,5.5*,-15.1,-3.2,6.7*
Cc1cc(=O)oc2c(C(=O)/C=C\c3cccs3)c(O)ccc12,6.0,5.2*,0.3,-6.0,6.3*
CC(=O)Nc1ccc(NC(=O)CSc2ncnc3sc(C)c(C)c23)cc1,1.4,-0.9,2.6,0.5,.
CCN1CCN(Cc2ccc(NC(=O)c3cccc(-c4ccc5nc(NC(=O)C6CC6)sc5n4)c3)cc2C(F)(F)F)CC1,.,0.8,.,.,.

# Assay outcomes: PubChem, The Scripps Research Institute Molecular Screening Center
